Reference: ChEMBL document CHEMBL3600326, “Discovery of potent α1L-adrenoceptor agonists: Design and synthesis of bicyclic derivatives” (Bioorg Med Chem Lett, 2015)

Experiments:
CHO [1] = assay: Agonist activity at human alpha1L-adrenoceptor expressed in CHO cells co-expressing CRELD1alpha assessed as induction of calcium mobilization after 60 mins by fluorometric imaging plate reader assay relative to control noradrenaline; type: cell-based
Method in brief: (§1)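 CHO cells (α1L-dominant) expressing human α1A-AR plus human CRELD1α were plated and grown overnight at 37°C under CO2. Cells were loaded with Calcium 5 indicator dye for 60 min at 37°C, then calcium influx was read by FLIPR. Activity is expressed as EC50 relative to the noradrenaline EC50.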

Rattus norvegicus = species: Rattus norvegicus; assay: Agonist activity at alpha1L-adrenoceptor in Wistar rat isolated bladder neck assessed as induction of muscle contraction
Method in brief: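 Male Wistar rats anaesthetised with sodium pentobarbital (50 mg/kg) and killed. Bladder neck was isolated and cleaned in modified Krebs-Henseleit solution gassed with 95% O2/5% CO2. Strips were mounted in organ baths of the same solution at 37°C. Contraction was recorded across increasing doses, with noradrenaline as reference agonist.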

CHO [2] = assay: (§2) Agonist activity at human alpha1L-adrenoceptor expressed in CHO cells co-expressing CRELD1alpha assessed as induction of calcium mobilization after 60 mins by fluorometric imaging plate reader assay; type: cell-based; method in brief: as §1
[3] = as §2; type: cell-based; settings: 1 h; method in brief: as §1

CC(C)c1cc(Cl)cc2c1NCCC2C1=NCCN1 (stereo not given)
Ratio (CHO [1]): 0.0028 | Activity (Rattus norvegicus): Dose-dependent effect

CC1CCCc2c(CC3=NCCN3)cc(Cl)cc21 (stereo not given)
Ratio (CHO [1]): 0.063

Clc1cc(CC2=NCCN2)c2c(c1)C1(CCO2)CC1
Ratio (CHO [1]): 0.088

Cc1c(CC2=NCCN2)cccc1C(C)C
Activity (CHO [2]): 36%

CC1(C)CCc2c(CC3=NCCN3)cc(Cl)cc21
Ratio (CHO [1]): 0.12

CC(C)c1cc(Cl)cc(CC2=NCCN2)c1
Ratio (CHO [1]): 0.52

NC[C@H](O)c1ccc(O)c(O)c1
EC50 [3]: 1.02 µM

CC1(C)CCCc2c(CC3=NCCN3)cc(Cl)cc21
Ratio (CHO [1]): 0.028

Clc1cc(CC2=NCCN2)c2c(c1)C1(CCC2)CC1
Ratio (CHO [1]): 0.025

CC(C)c1cc(Cl)cc2c1OCCC2C1=NCCN1 (stereo not given)
Ratio (CHO [1]): 0.014

Cc1c(CC2=NCCN2)cc(Cl)cc1C(C)C
Ratio (CHO [1]): 0.043

Cc1ccc(Cl)cc1CC1=NCCN1
Activity (CHO [2]): 0%

CC(C)c1cc(Cl)cc2c1CCC2C1=NCCN1 (stereo not given)
Ratio (CHO [1]): 0.08

CC(C)c1cc(Cl)cc2c1CCCC2C1=NCCN1 (stereo not given)
Ratio (CHO [1]): 0.024
